Experimental data from ChEMBL document CHEMBL4308858 (Eur J Med Chem, 2018).
pIC50: −log10 of the molar value. Activity calls are given as the source filed them. The calls are words filed in the database; no cut-off is given here.

Legend:
Anoctamin-2 = target: T1, Anoctamin-2 (Homo sapiens, UniProt Q9NQ90); test: Inhibition of YFP-fused ANO2 (unknown origin) expressed in FRT cells after 20 mins by fluorescence quenching method; type: cell-based; details: for pIC50: read-out: IC50
T1 sequence (Q9NQ90 whole entry): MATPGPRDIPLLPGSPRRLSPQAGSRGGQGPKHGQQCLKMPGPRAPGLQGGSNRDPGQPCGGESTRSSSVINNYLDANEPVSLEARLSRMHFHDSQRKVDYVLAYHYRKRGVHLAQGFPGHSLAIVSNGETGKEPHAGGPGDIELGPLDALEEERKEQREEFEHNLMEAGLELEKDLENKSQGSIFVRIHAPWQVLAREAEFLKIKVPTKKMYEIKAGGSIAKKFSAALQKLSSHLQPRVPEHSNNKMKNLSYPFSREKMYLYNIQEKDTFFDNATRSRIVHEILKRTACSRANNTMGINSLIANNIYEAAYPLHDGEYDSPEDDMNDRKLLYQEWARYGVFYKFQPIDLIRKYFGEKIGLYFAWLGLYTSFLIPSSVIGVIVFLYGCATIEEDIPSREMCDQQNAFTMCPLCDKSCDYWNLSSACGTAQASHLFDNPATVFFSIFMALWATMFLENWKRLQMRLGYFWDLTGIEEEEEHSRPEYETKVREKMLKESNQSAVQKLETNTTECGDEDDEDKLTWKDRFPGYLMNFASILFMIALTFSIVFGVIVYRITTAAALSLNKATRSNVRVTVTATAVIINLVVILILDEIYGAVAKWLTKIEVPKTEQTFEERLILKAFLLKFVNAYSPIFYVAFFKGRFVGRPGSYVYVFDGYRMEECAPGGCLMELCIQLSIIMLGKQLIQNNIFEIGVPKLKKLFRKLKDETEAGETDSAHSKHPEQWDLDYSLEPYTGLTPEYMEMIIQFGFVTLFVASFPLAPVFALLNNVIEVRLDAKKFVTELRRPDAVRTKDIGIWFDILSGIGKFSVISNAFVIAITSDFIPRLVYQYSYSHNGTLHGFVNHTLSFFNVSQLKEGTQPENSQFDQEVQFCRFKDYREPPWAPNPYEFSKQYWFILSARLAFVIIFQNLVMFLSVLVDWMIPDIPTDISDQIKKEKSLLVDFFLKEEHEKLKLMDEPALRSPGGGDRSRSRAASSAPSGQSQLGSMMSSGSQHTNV

Anoctamin-1 = target: T2, Anoctamin-1 (Homo sapiens, UniProt Q5XXA6); test: Inhibition of YFP-fused ANO1 (unknown origin) expressed in FRT cells after 20 mins by fluorescence quenching method; type: cell-based; details: for pIC50: read-out: IC50
T2 sequence (Q5XXA6 whole entry): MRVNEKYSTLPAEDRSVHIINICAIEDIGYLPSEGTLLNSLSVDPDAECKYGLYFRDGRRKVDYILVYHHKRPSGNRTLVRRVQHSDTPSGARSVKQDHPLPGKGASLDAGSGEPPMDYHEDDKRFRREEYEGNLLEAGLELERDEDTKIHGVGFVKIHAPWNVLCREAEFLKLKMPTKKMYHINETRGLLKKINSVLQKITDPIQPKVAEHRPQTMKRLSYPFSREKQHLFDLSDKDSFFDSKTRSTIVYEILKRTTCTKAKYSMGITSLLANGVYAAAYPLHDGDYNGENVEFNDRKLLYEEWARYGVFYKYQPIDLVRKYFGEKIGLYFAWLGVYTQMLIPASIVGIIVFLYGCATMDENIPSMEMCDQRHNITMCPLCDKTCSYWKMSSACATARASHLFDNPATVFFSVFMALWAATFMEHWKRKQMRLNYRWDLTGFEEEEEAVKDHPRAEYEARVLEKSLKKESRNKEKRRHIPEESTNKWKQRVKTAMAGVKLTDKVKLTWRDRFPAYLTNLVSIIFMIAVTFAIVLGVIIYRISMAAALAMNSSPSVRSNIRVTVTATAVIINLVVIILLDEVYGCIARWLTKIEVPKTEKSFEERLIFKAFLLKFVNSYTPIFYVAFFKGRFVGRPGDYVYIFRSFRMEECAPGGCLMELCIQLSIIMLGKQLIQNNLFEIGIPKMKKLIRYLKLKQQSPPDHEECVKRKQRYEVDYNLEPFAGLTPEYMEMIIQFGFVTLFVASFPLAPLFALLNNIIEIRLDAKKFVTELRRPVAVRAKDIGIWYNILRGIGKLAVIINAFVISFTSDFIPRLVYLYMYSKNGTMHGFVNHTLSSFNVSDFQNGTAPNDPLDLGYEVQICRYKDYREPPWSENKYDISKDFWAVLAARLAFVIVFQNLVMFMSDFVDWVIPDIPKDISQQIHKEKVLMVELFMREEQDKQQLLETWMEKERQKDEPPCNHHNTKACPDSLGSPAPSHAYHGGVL

ANO2 (Anoctamin-2) = target: T3, ANO2 (Anoctamin-2) (Homo sapiens, UniProt Q9NQ90); test: Inhibition of YFP-fused ANO2 (unknown origin) expressed in FRT cells after 20 mins by fluorescence quenching method relative to untreated control; type: cell-based; parameters: concentration or dose not given beside the values; details: FRT cells expressing YFP-fused ANO2
T3 sequence (Q9NQ90 whole entry): T1 sequence (Q9NQ90 whole entry)
Outline: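 FRT cells stably co-expressing YFP-H148Q/I152L/F46L and ANO1 or ANO2, seeded 2×10^4 per well and grown 48 h. After PBS washes, compound given for 20 min. At 2 s, 70 mM I⁻ solution containing 200 µM ATP added; fluorescence read every 0.4 s for 6 s. Inhibition taken from initial slope of quenching; mean ± S.E., n = 3.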

PC-3 [1] = test: Cytotoxicity against human PC3 cells assessed as reduction in cell viability at 10 uM after 48 hrs by MTS assay; type: functional, cell-based
Outline: (§1)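 PC3, MCF7 and BxPC3 cells grown in RPMI1640 with 10% FBS, plated and held 24 h in 2% FBS medium. At about 20% confluency, compound added at 0.01–30 µM for 48 h, with medium and compound replaced every 24 h. MTS reagent applied for 1 h and formazan absorbance read at 490 nm; mean ± S.E., n = 3.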

MCF7 [2] = test: Cytotoxicity against human MCF7 cells assessed as reduction in cell viability at 10 uM after 48 hrs by MTS assay; type: functional, cell-based; outline: as §1
BXPC-3 [3] = test: Cytotoxicity against human BxPC3 cells assessed as reduction in cell viability at 10 uM after 48 hrs by MTS assay; type: functional, cell-based; outline: as §1
[4] = target: CFTR (cystic fibrosis transmembrane conductance regulator) (Homo sapiens, UniProt P13569); test: Inhibition of wild type human CFTR expressed in FRT cells assessed as reduction in forskolin-induced chloride current at 10 uM after 20 mins by electrophysiological assay; type: cell-based; details: FRT cells expressing wild type human CFTR
Outline: (§2)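 Ussing chamber, FRT monolayers expressing ANO1, ANO2 or human WT-CFTR. Basolateral side permeabilised with amphotericin B (250 µg/mL) in HCO3⁻-buffered solution, pH 7.4; apical side half-Cl⁻ (65 mM NaCl replaced by gluconate). Run at 37 °C under 95% O2/5% CO2. Compound applied apically for 20 min, then ANO1/2 activated with 100 µM ATP or CFTR with 20 µM forskolin. Apical current recorded; n = 3–6.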

[5] = Half life in rat plasma at 5 uM by LC-MS/MS analysis; type: ADME, cell-free
Outline: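 Compound at 5 µM final in rat plasma, shaken at 37 °C and sampled at 0, 30, 60, 120 and 240 min. Reaction stopped with three volumes of ice-cold acetonitrile and protein spun out. Supernatant analysed by LC-MS/MS on a C18 column with formic acid/water–ACN mobile phase. Percent parent remaining taken from peak areas; n = 3.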

[6] = target: T4, Anoctamin-1 (Homo sapiens) (UniProt Q5XXA6); test: Inhibition of ANO1 (unknown origin) expressed in FRT cells assessed as reduction in ATP-induced chloride current after 20 mins by electrophysiological assay; type: cell-based
T4 sequence (whole entry): T2 sequence (Q5XXA6 whole entry)

[7] = target: Cystic fibrosis transmembrane conductance regulator (Homo sapiens, UniProt P13569); test: Inhibition of wild type human CFTR expressed in FRT cells assessed as reduction in forskolin-induced chloride current at 30 to 100 uM after 20 mins by electrophysiological assay; type: cell-based; outline: as §2
Homo sapiens [8] = species on record: Homo sapiens; test: Selectivity for ANO1 (unknown origin) over ANO2 (unknown origin)
Homo sapiens [9] = species on record: Homo sapiens; test: Selectivity for ANO1 (unknown origin) over wild type human CFTR
PC-3 [10] = test: Cytotoxicity against human PC3 cells assessed as reduction in cell viability after 48 hrs by MTS assay; type: functional, cell-based; outline: as §1
MCF7 [11] = test: Cytotoxicity against human MCF7 cells assessed as reduction in cell viability after 48 hrs by MTS assay; type: functional, cell-based; outline: as §1
BXPC-3 [12] = test: Cytotoxicity against human BxPC3 cells assessed as reduction in cell viability after 48 hrs by MTS assay; type: functional, cell-based; outline: as §1
PC-3 [13] = test: Inhibition of ANO1 protein expression level in human PC3 cells at 3 to 10 uM after 24 hrs by Western blot analysis; type: functional, cell-based
Outline: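 PC3 cells exposed to compound for 24 h and lysed in NP-40/deoxycholate buffer with protease and phosphatase inhibitors. Lysate cleared at 15000 g, resolved on 4–12% Tris-glycine gel and transferred to PVDF. Blocked in 4% milk/TBST, probed with anti-ANO1 (1:500) then anti-rabbit secondary (1:2000), and detected by ECL.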

Chain of CFTR (cystic fibrosis transmembrane conductance regulator) (P13569 whole entry): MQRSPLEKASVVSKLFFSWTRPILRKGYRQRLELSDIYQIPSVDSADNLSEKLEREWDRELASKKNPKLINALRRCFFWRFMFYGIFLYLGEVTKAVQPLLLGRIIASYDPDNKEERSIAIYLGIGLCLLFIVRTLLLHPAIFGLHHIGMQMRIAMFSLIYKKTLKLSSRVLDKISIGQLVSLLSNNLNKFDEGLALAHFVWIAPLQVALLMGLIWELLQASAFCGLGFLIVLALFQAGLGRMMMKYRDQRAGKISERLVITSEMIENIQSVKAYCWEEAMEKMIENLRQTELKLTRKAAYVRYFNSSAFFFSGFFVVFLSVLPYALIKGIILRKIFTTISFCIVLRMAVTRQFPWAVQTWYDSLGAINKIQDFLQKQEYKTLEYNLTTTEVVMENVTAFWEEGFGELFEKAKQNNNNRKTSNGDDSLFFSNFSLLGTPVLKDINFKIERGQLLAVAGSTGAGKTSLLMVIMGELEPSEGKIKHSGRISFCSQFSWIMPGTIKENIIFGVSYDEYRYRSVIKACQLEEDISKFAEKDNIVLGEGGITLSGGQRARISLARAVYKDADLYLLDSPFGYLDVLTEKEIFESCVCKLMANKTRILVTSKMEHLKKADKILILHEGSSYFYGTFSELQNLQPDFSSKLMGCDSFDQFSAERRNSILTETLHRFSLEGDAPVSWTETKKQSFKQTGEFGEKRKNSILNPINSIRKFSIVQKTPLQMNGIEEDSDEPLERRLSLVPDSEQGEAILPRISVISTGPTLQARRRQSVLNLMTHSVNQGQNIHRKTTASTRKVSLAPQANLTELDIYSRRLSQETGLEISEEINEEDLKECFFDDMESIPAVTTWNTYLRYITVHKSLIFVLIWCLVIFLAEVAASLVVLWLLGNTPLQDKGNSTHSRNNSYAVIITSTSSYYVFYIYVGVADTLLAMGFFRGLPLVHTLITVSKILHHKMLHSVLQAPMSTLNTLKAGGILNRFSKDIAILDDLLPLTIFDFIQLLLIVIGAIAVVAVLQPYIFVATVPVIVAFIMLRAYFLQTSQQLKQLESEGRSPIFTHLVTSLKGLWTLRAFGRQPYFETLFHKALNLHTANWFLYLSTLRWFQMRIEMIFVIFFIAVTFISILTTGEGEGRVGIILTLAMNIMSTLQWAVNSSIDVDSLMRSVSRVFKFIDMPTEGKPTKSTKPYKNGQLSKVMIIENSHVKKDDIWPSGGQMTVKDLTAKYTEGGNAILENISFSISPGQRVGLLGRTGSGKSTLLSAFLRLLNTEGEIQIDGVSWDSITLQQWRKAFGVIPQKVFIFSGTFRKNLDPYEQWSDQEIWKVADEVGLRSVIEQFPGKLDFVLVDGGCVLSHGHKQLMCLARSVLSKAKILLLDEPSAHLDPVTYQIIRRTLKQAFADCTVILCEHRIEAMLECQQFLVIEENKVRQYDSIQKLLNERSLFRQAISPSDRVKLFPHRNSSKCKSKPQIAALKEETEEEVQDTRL
Chain of Cystic fibrosis transmembrane conductance regulator (P13569 whole entry): as above

SMILES | pIC50 (Anoctamin-2) | pIC50 (Anoctamin-1) | IC50 (Anoctamin-2) | inhibition at 20 min (ANO2 (Anoctamin-2)) | further results
Cc1cc(Cl)ccc1OCC(=O)N/N=C/c1ccccn1 | < 4.00 | – | – | – | –
Cc1cc(Cl)ccc1OCC(=O)N/N=C/c1cccc(F)c1 | – | < 4.00 | Not Active | < 20% | –
COc1cccc(/C=N/NC(=O)COc2ccc(Cl)cc2C)c1 | – | < 4.00 | Not Active | < 20% | –
Cc1cc(Cl)ccc1OCC(=O)N/N=C/c1cccc(OC(F)(F)F)c1 | – | < 4.00 | Not Active | < 20% | Activity (PC-3 [1]): inactive; Activity (MCF7 [2]): inactive; Activity (BXPC-3 [3]): inactive
Cc1cc(Cl)ccc1OCC(=O)N/N=C/c1ccccc1C(F)(F)F | – | – | Not Active | < 20% | –
Cc1cc(Cl)ccc1OC(C)(C)C(=O)N/N=C/c1ccccc1OC(F)(F)F | < 4.00 | – | – | – | IC50 (Anoctamin-1): Not Active
C/C(=N\NC(=O)COc1ccc(Cl)cc1C)c1ccccc1OC(F)(F)F | < 4.00 | – | – | – | –
COc1ccccc1/C=N/NC(=O)c1cc2cc(Cl)ccc2o1 | < 4.00 | < 4.00 | – | – | –
O=C(O)c1ccc(/C=C2/SC(=S)N(c3cccc(C(F)(F)F)c3)C2=O)cc1 | – | – | – | – | inhibition at 20 min, 10 µM [4]: 100%
COc1ccccc1CNNC(=O)COc1ccc(Cl)cc1C | < 4.00 | – | – | – | –
COc1ccccc1/C=N/NC(=O)COc1ccc(Cl)cc1C | – | – | – | – | half-life at 5 µM [5]: 32 min
COc1ccccc1-c1nnc(-c2cc3cc(Cl)ccc3o2)o1 | < 4.00 | < 4.00 | – | – | –
Cc1cc(Cl)ccc1OC(C)C(=O)N/N=C/c1ccccc1OC(F)(F)F (configuration not stated) | – | < 4.00 | Not Active | – | –
Cc1cc(Cl)ccc1OCC(=O)N/N=C/c1ccccc1OC(F)(F)F | – | – | Not Active | < 20% | inhibition [6]: Dose-dependent effect; inhibition (INH) [7]: Not Active; Selectivity ratio (Homo sapiens [8]): > 1000; Selectivity ratio (Homo sapiens [9]): > 1000; Activity (PC-3 [10]): Dose-dependent effect; Activity (MCF7 [11]): Dose-dependent effect; Activity (BXPC-3 [12]): Dose-dependent effect; inhibition (PC-3 [13]): Active; half-life at 5 µM [5]: 104 min
Cc1cc(Cl)ccc1OCC(=O)N/N=C/c1ccco1 | – | – | Not Active | < 20% | –
Cc1cc(Cl)ccc1OC(F)(F)C(=O)N/N=C/c1ccccc1OC(F)(F)F | < 4.00 | < 4.00 | – | – | –
Cc1cc(Cl)ccc1OCC(=O)N/N=C/c1ccccc1F | – | 6.05 | Not Active | < 20% | –

Continued, in another order:

pIC50 (Anoctamin-2) | pIC50 (Anoctamin-1) | IC50 (Anoctamin-2) | inhibition at 20 min (ANO2 (Anoctamin-2)) | SMILES | further results
< 4.00 | – | – | – | Cc1cc(Cl)ccc1OCc1nnc(-c2ccccc2F)o1 | –
– | < 4.00 | Not Active | < 20% | Cc1cc(Cl)ccc1OCc1nnc(-c2cccc(OC(F)(F)F)c2)o1 | –
< 4.00 | < 4.00 | – | – | Cc1cc(Cl)ccc1OCc1nnc(-c2ccccc2C(F)(F)F)o1 | –
– | < 4.00 | Not Active | < 20% | Cc1cc(Cl)ccc1OCc1nnc(-c2ccccc2OC(F)(F)F)o1 | –
< 4.00 | – | – | – | Cc1cc(Cl)ccc1OCc1nnc(-c2ccco2)o1 | –
< 4.00 | < 4.00 | – | – | COc1cccc(-c2nnc(COc3ccc(Cl)cc3C)o2)c1 | –
– | < 4.00 | Not Active | < 20% | Cc1cc(Cl)ccc1OCc1nnc(-c2ccccn2)o1 | –
< 4.00 | < 4.00 | – | – | Cc1cc(Cl)ccc1OCc1nnc(-c2cccc(F)c2)o1 | –
